Screens (PubChem)
Rows were chosen to be rich in hits. Some 2.6% of all compounds tested hit in one or more screens of this group.
IMP-1 inhibitor – inhibitors of Pseudomonas aeruginosa IMP-1 metallo-beta-lactamase | purified IMP-1, nitrocefin hydrolysis, epi-absorbance fluorescence | inhibition, % at 5.6 µM | 290,000 tested, 0.45% active | AID 1556;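 active = inhibition above the mean plus 3 SD of all compounds in the same screening run, cut at about 4.5% in these data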;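 also: 0% = IMP-1 with DMSO and 100% = DMSO wells lacking enzyme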
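system = purified recombinant IMP-1 beta-lactamase | amount = 0.2 nM IMP-1, as dispensed | medium = HEPES buffer pH 7.1 with ZnSO4 and Brij 35 | times = 25 °C, 15 min preincubation, 25 min reaction | detection = plate fluorescence quenching by hydrolysis product, ex 480/em 530 nm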
Runt-CBFb FRET – blocks binding of human RUNX1 Runt domain to CBFb. Q01196+Q13951. inhibition, % at 20 µM. 220,000 tested, 0.46% active. Cerulean-Runt/Venus-CBFb FRET ratio 530/480, 1 h. AID 1496;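 active = inhibition over about 50% at 20 µM in the single-dose screen, limit read from the data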;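 also: 0% = DMSO wells and 100% = excess unlabeled CBFb competitor control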
Target sequence (Q01196 whole entry, looked up, the tested form may be a part): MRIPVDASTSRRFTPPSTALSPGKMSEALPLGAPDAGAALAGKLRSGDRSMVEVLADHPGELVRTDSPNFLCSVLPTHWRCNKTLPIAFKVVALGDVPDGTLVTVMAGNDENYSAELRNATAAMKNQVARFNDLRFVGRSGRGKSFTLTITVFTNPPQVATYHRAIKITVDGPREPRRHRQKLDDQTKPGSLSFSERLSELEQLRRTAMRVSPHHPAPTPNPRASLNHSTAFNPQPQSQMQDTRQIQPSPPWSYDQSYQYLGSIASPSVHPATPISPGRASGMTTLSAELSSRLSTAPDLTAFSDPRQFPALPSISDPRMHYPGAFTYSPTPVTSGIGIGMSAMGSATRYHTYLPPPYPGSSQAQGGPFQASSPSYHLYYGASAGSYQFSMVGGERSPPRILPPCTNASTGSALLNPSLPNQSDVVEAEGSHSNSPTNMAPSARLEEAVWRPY
Target sequence (Q13951 whole entry, looked up, the tested form may be a part): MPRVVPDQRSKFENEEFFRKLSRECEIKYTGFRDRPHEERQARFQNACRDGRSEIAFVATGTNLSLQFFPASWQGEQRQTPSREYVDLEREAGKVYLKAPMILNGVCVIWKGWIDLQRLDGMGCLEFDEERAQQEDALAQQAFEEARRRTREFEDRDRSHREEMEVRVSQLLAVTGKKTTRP
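Assay system: Cerulean-Runt domain / Medium: Tris 50 mM pH 7.5, KCl, K2SO4, 0.01% BSA / Timing: protein complex preformed 1 h, compound exposure 1 h, room temperature, dark / Measured by: FRET, excitation 422 nm, emission at 530 and 480 nm / Evaluation: loss of energy transfer signal / Control set: 5 µM unlabeled CBFb as full-inhibition high control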
VIM-2 inh – blocks Pseudomonas aeruginosa VIM-2 metallo-beta-lactamase; 290,000 tested, 0.89% active; inhibition, % at 5.6 µM; purified VIM-2, nitrocefin hydrolysis, epi-absorbance fluorescence;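 active = inhibition above the mean of all tested compounds plus 3 SD, cutoff set per screening run, cut at about 7.5% in these data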;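 also: red hydrolysis product quenches plate fluorescence so inhibitors raise well fluorescence; 0% = enzyme with DMSO and 100% = DMSO without enzyme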
RanGTP-Impb inh – inhibitors of RanGTP-importin-beta interaction, primary screen, biochemical, FRET, CFP-Ran, YFP-importin-beta, homogeneous | cell-free CFP-Ran/YFP-importin-beta FRET ratio | inhibition, % (test concentration not listed) | 300,000 tested, 1.1% active | AID 2216;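 active = more than half of the replicate wells show a fall in the fluorescence ratio signal beyond about 16%, limit read from the data, passing the limit was not always enough; inconclusive = exactly half of the replicate wells pass the set limit; inactive = fewer than half of replicates pass the limit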;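 also: 0% = DMSO wells and 100% = Ran loaded with GDP instead of GTP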
Runt-SMMHC FRET – blocks binding of human RUNX1 Runt domain to CBFb-SMMHC | Cerulean-Runt/Venus-CBFb-SMMHC FRET ratio 530/480, 1 h | 220,000 tested, 0.74% active | inhibition, % at 20 µM | Q01196+Q13951;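 active = mean inhibition across duplicate retests at 20 µM reaching about 50%, limit read from the data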;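 also: 0% = DMSO wells and 100% = wells with excess untagged CBFb-SMMHC; inhibitors lower the FRET ratio by blocking Runt binding to CBFb-SMMHC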
YIC counter – counter-screen for RanGTP-importin-beta inhibitors: YIC FRET probe | shares compounds with RanGTP-Impb inh | Purified YIC probe, intramolecular FRET ratio YFP/CFP | IC50, µM | 1,000 tested, 40% active;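 active = fitted half-maximal inhibitory concentration no more than tenfold above the top dose tested; inconclusive = flat fit with 30 to 70% activity, or poor fit; inactive = half-maximal concentration beyond tenfold above the top dose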
* marks the source's active call; other numbers are inactive results; ? = inconclusive; · = no result given.

SMILES | IMP-1 inhibitor | Runt-CBFb FRET | VIM-2 inh | RanGTP-Impb inh | Runt-SMMHC FRET | YIC counter
Cc1c(Cc2ccccc2)c(=O)oc2c(C)c(OCC(=O)N3CCC(C(=O)O)CC3)ccc12 | -3.4 | · | -0.3 | -2.5 | · | ·
O=C(NCc1ccccc1Cl)c1ccc2c(c1)OCO2 | -0.2 | · | -1.8 | ? | · | ·
N=C(N)c1ccc(Cl)cc1 | -1.2 | -0.5 | -3.2 | -0.3 | -0.1 | ·
CC(C)(C)c1ccc(S(=O)(=O)NCC(=O)N2CCN(C(=O)c3ccco3)CC2)cc1 | -2.5 | -2.2 | -2.3 | 20.6* | -1.1 | >50
COCCN1C=C(C(=O)OC)C(c2ccc(Cl)cc2)C(C(=O)OC)=C1 | -2.8 | 93.8* | 2.6 | 41.0* | 104.9* | 13.2*
O=C(O)c1ccc(Cl)c2c1C1C=CCC1C(c1ccccn1)N2 (stereo not given) | -0.1 | 17.3 | -1.4 | -2.3 | 11.6 | ·
Cc1ccc(NC(=O)C(c2ccccc2)c2ccccc2)c(O)c1 | -1.6 | · | -3.6 | 5.2 | · | ·
CCOC(=O)/C(=N\Nc1ccccc1)S(=O)(=O)c1ccccc1 | 0.8 | 0.9 | -3.0 | -3.2 | -5.8 | ·
CCN1CCc2c(sc(NC(=O)C3CCCCC3)c2C(=O)OC)C1 | -2.7 | · | -0.2 | 42.2* | · | >50
CC(=O)c1ccc(-n2ccc(=O)cc2)cc1 | -0.2 | · | 1.5 | -0.3 | · | ·
CCOc1ccc(NS(=O)(=O)c2ccc3c(c2)CCN3C(=O)CCC(=O)O)cc1 | -3.4 | -0.7 | 2.1 | 28.0* | -2.8 | >50
CC1CCN(c2ccc3nnc(CCC(=O)N4CCCCC4)n3n2)CC1 | -2.9 | · | 0.7 | 1.6 | · | ·
O=S1(=O)CCOCCCN1Cc1ccccc1Br | -2.2 | · | -1.4 | 1.1 | · | ·
CC1=C(C(=O)OC(C)C)C(c2cccnc2)C2=C(CC(C)(C)CC2=O)N1 (stereo not given) | -3.4 | 77.4* | -0.2 | 18.7* | 101.7* | 23.2*
CCn1c(SCC(=O)N(C)c2ccccc2)nc2c([nH]c3ccccc32)c1=O | -2.2 | · | -2.1 | -3.9 | · | ·
Cc1cccc2cc(C#N)c(NCCCn3ccnc3)nc12 | -0.5 | 33.4 | 0.8 | 34.8* | 85.6* | 20.2*
Cc1c(S(=O)(=O)N2CCCC(C(=O)O)C2)cnn1C (stereo not given) | -3.3 | 0.5 | -2.8 | 21.9* | -1.0 | >50
Cc1cccc2cc(C#N)c(NCCNC(=O)COc3ccccc3)nc12 | -1.8 | 10.7 | -3.5 | 19.9* | 0.4 | 27*
COc1ccc(NC(=O)N2CCCCCC2)cc1 | -0.9 | -0.5 | -4.1 | 21.3* | 2.8 | >50
COc1ccc(C(=O)N/N=C/c2c(CO)cnc(C)c2O)cc1 | 0.1 | 3.5 | -4.3 | 21.7* | 88.4* | 1.52*
COC(=O)Nc1ccc(NC(C)=O)cc1 | -0.8 | -1.4 | -2.1 | 17.3* | 0.1 | >50
CC(=O)Nc1ccc(S(=O)(=O)c2cc(O)ccc2O)cc1 | 1.1 | · | 1.8 | -4.6 | · | ·
COc1ccc(C2/C(=C(/O)c3ccc4c(c3)CC(C)O4)C(=O)C(=O)N2Cc2cccnc2)cc1 (stereo not given) | -2.9 | · | 0.0 | 1.4 | · | ·
CCC1(C(=O)OC)NC(c2cccc(F)c2)C2C(=O)N(C)C(=O)C21 (stereo not given) | -1.2 | · | -1.8 | 20.3* | · | >50
O=C(c1ccc(Cl)c(S(=O)(=O)N2CCCCC2)c1)N1CCCCC1 | -3.4 | · | -3.0 | -3.0 | · | ·
SMILES | IMP-1 inhibitor | Runt-CBFb FRET | VIM-2 inh | RanGTP-Impb inh | Runt-SMMHC FRET | YIC counter
O=C(c1ccco1)N1CCN(c2cc(=O)n(-c3ccc(Cl)cc3)c(=O)[nH]2)CC1 | -2.6 | 0.1 | -5.6 | 48.0* | 2.5 | >50
CCCCOc1ccc(OCCSc2nc3ccccc3n2CC(=O)O)cc1 | -0.7 | · | 1.0 | 17.9* | · | >50
Fc1ccccc1N1CC(c2ccccc2)C(c2cccs2)=N1 (stereo not given) | -4.6 | 27.5 | -2.5 | 19.5* | 61.6* | 13.9*
COCCNC(=O)/C(C#N)=C/c1cn(CC(=O)NCc2ccco2)c2ccccc12 | -3.3 | -18.6 | -1.2 | 27.5* | 4.3 | 44.2*
N#Cc1cc2c(ccc3ccccc32)oc1=O | -3.3 | 84.9* | -2.5 | 38.4* | 87.1 | >26
CN1CCCN(Cc2cccc3ccccc23)CC1 | 0.7 | · | -1.3 | 21.7* | · | >50
COc1cc2sc3ccc(C#CC4(O)CCCCC4)cc3c(=O)c2cc1OC | · | · | · | 31.6* | · | 25.9*
COCCNC(=O)/C(C#N)=C/c1c(N2CCN(c3ccc(OC)cc3)CC2)nc2c(C)cccn2c1=O | -0.7 | · | -2.1 | 18.7* | · | 46.5*
Nc1nn2cc(-c3ccc(Br)cc3)nc2c2ccccc12 | -1.1 | -0.4 | -0.6 | -4.4 | 1.0 | ·
Oc1c(C(Nc2nc3ccccc3s2)c2ccco2)ccc2cccnc12 (stereo not given) | -2.1 | 6.9 | 0.6 | 21.6* | 3.7 | >50
Cc1nn(C)cc1-c1n[nH]c(=S)n1-c1ccc(F)cc1 | -1.8 | 15.0 | 4.9 | 2.6 | 20.8 | ·
COc1cc(/C(O)=C(\C#N)c2nc3ccccc3[nH]2)cc(OC)c1OC | -2.7 | · | -2.1 | 40.3* | · | 7.43*
CC1Cc2cc(/C(O)=C3/C(=O)C(=O)N(Cc4ccncc4)C3c3ccc(N(C)C)cc3)ccc2O1 (stereo not given) | -4.0 | · | 2.0 | 22.2* | · | >50
CCC(=O)NCCNc1nc2cc(C)c(C)cc2cc1C#N | -0.5 | 10.4 | -3.0 | 33.7* | 46.8 | 14.4*
Cc1nn(C)cc1C1C2=C(CC(C)(C)CC2=O)N(c2ccccc2)C2=C1C(=O)CC(C)(C)C2 | -2.9 | 0.3 | -1.8 | 12.1 | 3.5 | ·
COc1ccc(CCNC(=O)c2cc3c(=O)n4ccccc4nc3n(C3CCCCC3)c2=N)cc1OC | -3.2 | · | -2.0 | 23.5* | · | 25.9*
N#C/C(=C\c1ccncc1)c1nc2ccccc2[nH]1 | -1.7 | 4.5 | 0.1 | 7.4 | -10.8 | ·
CCOc1ccc(NC2=CC(=O)CC(c3ccco3)C2)cc1 (stereo not given) | 1.2 | 3.1 | -4.9 | 4.6 | 1.1 | ·
Cn1c(C2CCCCC2)nc2cc(N)ccc21 | 0.4 | · | 1.4 | 0.7 | · | ·
CCOc1ccc(NC(=O)COC(=O)C2C3CC4OC(=O)C2C4C3)cc1 (stereo not given) | 0.2 | · | -1.2 | 5.0 | · | ·
Cc1c(C=O)cnn1CCC(=O)O | -1.3 | · | -3.9 | 22.7* | · | >50
OC1CCN(Cc2cccc3ccccc23)CC1 | -2.2 | 0.6 | -2.7 | 1.8 | 0.8 | ·
COc1ccc(N(CC(=O)NCc2ccc3c(c2)OCO3)C(=O)c2csnn2)cc1 | -2.8 | · | -0.6 | 1.4 | · | ·
COC(=O)c1ccccc1NCc1cc(=O)oc2cc(O)c(O)cc12 | -2.5 | · | 1.0 | 20.4* | · | 4.53*
